The text below walks through data of ChEMBL document CHEMBL1255294, “Genetic and biochemical characterization of OXA-63, a new class D beta-lactamase from Brachyspira pilosicoli BM4442” (Antimicrob Agents Chemother, 2008).

Data set [1] concerns the target T1, Class D beta-lactamase (Brachyspira pilosicoli, UniProt Q50H31).
T1 sequence (Q50H31 whole entry): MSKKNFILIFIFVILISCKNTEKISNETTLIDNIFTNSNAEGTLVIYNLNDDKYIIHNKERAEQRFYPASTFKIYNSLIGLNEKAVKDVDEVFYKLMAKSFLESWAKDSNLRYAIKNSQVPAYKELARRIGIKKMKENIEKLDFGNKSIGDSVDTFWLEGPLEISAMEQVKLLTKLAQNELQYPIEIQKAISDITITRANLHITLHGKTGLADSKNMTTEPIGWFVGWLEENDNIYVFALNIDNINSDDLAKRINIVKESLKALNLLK
Put plainly: Inhibition of Brachyspira pilosicoli beta-lactamase OXA-63 expressed in Escherichia coli BL21 (DE3) assessed as reduction in nitrocefin hydrolysis by spectrophotometry relative to oxacillin. The procedure, abridged:
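C-terminal His6-tagged OXA-63 was expressed in E. coli BL21(DE3)pLys with 0.5 mM IPTG for 4 h at 28°C and purified by nickel affinity. Enzyme (50 to 150 nM) was preincubated with inhibitor for 30 min at 25°C in 100 mM sodium phosphate, pH 7.0. 100 µM nitrocefin was then added, and initial hydrolysis rates were read spectrophotometrically. IC50 was the concentration halving the rate.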

Data set [2] has as its system Escherichia coli. Put plainly: Antimicrobial activity against Escherichia coli JM83 without producing beta-lactamase OXA-63 after 3 days by Etest. The format is functional.
Data set [3] relates to Brachyspira pilosicoli. As to the kind of experiment: Antimicrobial activity against Brachyspira pilosicoli 80.10 without producing beta-lactamase OXA-63 by disc diffusion method. The format is functional. The gist of the method: (§1)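 Disk diffusion was done on Mueller-Hinton agar supplemented with 5% sheep blood, following Comité de l'Antibiogramme de la Société Française de Microbiologie standards. Plates were incubated in an anaerobic jar at 37°C for 3 days.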

Data set [4] has as its system Escherichia coli. As to the kind of experiment: Antimicrobial activity against Escherichia coli JM83 harboring beta-lactamase OXA-63 after 3 days by Etest. The format is functional. The gist of the method: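 MICs for E. coli JM83 transformants were read by Etest on Mueller-Hinton agar. Transformants were selected on BHI agar with ampicillin 50 µg/ml and kanamycin 40 µg/ml.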

Data set [5] has as its system Brachyspira pilosicoli. As to the kind of experiment: Antimicrobial activity against beta-lactamase OXA-63 producing Brachyspira pilosicoli isolate BM4442 isolated from feces of patient with diarrhea by disc diffusion method. The class given is functional. The gist of the method: as §1
For orientation: Agar diffusion results depend on both activity and mobility in agar.

Data set [6] has as its target T2, Class D beta-lactamase (Brachyspira pilosicoli) (UniProt Q50H31).
T2 sequence (whole entry): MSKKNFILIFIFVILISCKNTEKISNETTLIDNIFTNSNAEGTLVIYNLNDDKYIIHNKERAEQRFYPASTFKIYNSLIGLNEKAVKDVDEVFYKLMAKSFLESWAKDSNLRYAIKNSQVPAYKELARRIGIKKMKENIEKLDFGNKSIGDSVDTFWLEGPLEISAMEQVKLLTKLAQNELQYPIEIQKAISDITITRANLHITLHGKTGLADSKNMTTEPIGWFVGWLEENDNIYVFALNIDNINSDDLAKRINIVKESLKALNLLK
As to the kind of experiment: Activity of Brachyspira pilosicoli beta-lactamase OXA-63 expressed in Escherichia coli BL21 (DE3) assessed as compound hydrolysis by spectrophotometry relative to oxacillin. Details: scale not given: the % may be the effect or the level left; call rule not given here.

Data set [7] can be described thus: Activity of beta-lactamase FUS1 assessed as compound hydrolysis by spectrophotometry.
Data set [8] in a line: Ratio of Kcat to Km for beta-lactamase FUS1 assessed as compound hydrolysis by spectrophotometry.
A short description of data set [9]: Activity of beta-lactamase FUS1 assessed as compound hydrolysis by spectrophotometry relative to benzyl-penicillin. Further details: scale not given: the % may be the effect or the level left.
Substrate in data set [10]: CCN1CCN(C(=O)N[C@@H](C(=O)N[C@@H]2C(=O)N3[C@@H]2SC(C)(C)[C@@H]3C(=O)O)c2ccccc2)C(=O)C1=O
Put plainly: (§2) Ratio of Kcat to Km for Brachyspira pilosicoli beta-lactamase OXA-63 expressed in Escherichia coli BL21 (DE3) assessed as compound hydrolysis by spectrophotometry.

Substrate in data set [11]: Cc1onc(-c2ccccc2)c1C(=O)N[C@@H]1C(=O)N2[C@@H]1SC(C)(C)[C@@H]2C(=O)O
The data set is described as §2.

Substrate in data set [12]: CC1(C)S[C@@H]2[C@H](NC(=O)[C@H](N)c3ccccc3)C(=O)N2[C@H]1C(=O)O
The data set is described as §2.

Substrate in data set [13]: CC1(C)S[C@@H]2[C@H](NC(=O)C(C(=O)O)c3ccccc3)C(=O)N2[C@H]1C(=O)O
Described as §2.

Substrate in data set [14]: CC1(C)S[C@@H]2[C@H](NC(=O)Cc3ccccc3)C(=O)N2[C@H]1C(=O)O
The data set is described as §2.

Substrate in data set [15]: CC(=O)OCC1=C(C(=O)O)N2C(=O)[C@@H](NC(=O)Cc3cccs3)[C@H]2SC1
As to the kind of experiment: (§3) Activity of Brachyspira pilosicoli beta-lactamase OXA-63 expressed in Escherichia coli BL21 (DE3) assessed as compound hydrolysis by spectrophotometry.

Substrate in data set [16]: CCN1CCN(C(=O)N[C@@H](C(=O)N[C@@H]2C(=O)N3[C@@H]2SC(C)(C)[C@@H]3C(=O)O)c2ccccc2)C(=O)C1=O
Described as §3.

Substrate in data set [17]: Cc1onc(-c2ccccc2)c1C(=O)N[C@@H]1C(=O)N2[C@@H]1SC(C)(C)[C@@H]2C(=O)O
Described as §3.

Substrate in data set [18]: CC1(C)S[C@@H]2[C@H](NC(=O)[C@H](N)c3ccccc3)C(=O)N2[C@H]1C(=O)O
The description is as §3.

Substrate in data set [19]: CC1(C)S[C@@H]2[C@H](NC(=O)C(C(=O)O)c3ccccc3)C(=O)N2[C@H]1C(=O)O
The data set is described as §3.

Substrate in data set [20]: CC1(C)S[C@@H]2[C@H](NC(=O)Cc3ccccc3)C(=O)N2[C@H]1C(=O)O
The description is as §3.

Substrate in data set [21]: CO/N=C(\C(=O)N[C@@H]1C(=O)N2C(C(=O)O)=C(COC(N)=O)CS[C@H]12)c1ccco1
The description is as §3.

Converted amounts (≈) assume the structure as drawn. Bounds are passed on as bounds.

In the case of `CC1(C)[C@H](C(=O)O)N2C(=O)C[C@H]2S1(=O)=O` [SULBACTAM], the IC50 (usually the concentration that inhibits the measured activity by half) in [1] stood at 12000 nM.
With `C[C@H]1[C@H](NC(=O)/C(=N\OC(C)(C)C(=O)O)c2csc(N)n2)C(=O)N1S(=O)(=O)O` [AZTREONAM], the MIC (as a rule, the least concentration at which growth counts as inhibited) in data set [2] was found to be 0.19 µg/mL (≈ 0.436 µM); in [3], 1 µg/mL (≈ 2.3 µM); in [4], 0.19 µg/mL (≈ 0.436 µM); in data set [5], 1 µg/mL (≈ 2.3 µM).
Consider `CC1(C)S[C@@H]2[C@H](NC(=O)Cc3ccccc3)C(=O)N2[C@H]1C(=O)O` [PENICILLIN G], for which the MIC was determined as 24 µg/mL (≈ 71.8 µM) in [2], 0.023 µg/mL (≈ 0.0688 µM) in [3], 256 µg/mL (≈ 766 µM) in [4] and 2 µg/mL (≈ 5.98 µM) in [5]. The Activity in [6] stood at 25.5%. Further, the Km (usually the concentration of substrate that gives half-maximal velocity) in data set [7] stood at 10 µM. Besides, the catalytic constant (kcat) (usually the number of substrate molecules converted per active site and unit of time at saturation) in data set [7] turned out to be 830 s⁻¹. For the same molecule, the kcat/Km in [8] was determined as 8.3 ×10⁷ /M/s.
For `C[C@]1(Cn2ccnn2)[C@H](C(=O)O)N2C(=O)C[C@H]2S1(=O)=O` [TAZOBACTAM], the IC50 in data set [1] came to 160 nM.
As for `C[C@@H](O)[C@H]1C(=O)N2C(C(=O)O)=C(S[C@@H]3CN[C@H](C(=O)N(C)C)C3)[C@H](C)[C@H]12` [MEROPENEM], the MIC in [2] was 0.032 µg/mL (≈ 0.0834 µM); in [3], 0.032 µg/mL (≈ 0.0834 µM); in data set [4] it was 0.016 µg/mL (≈ 0.0417 µM); in data set [5], 0.032 µg/mL (≈ 0.0834 µM).
As for `CC1(C)S[C@@H]2[C@H](NC(=O)[C@H](N)c3ccccc3)C(=O)N2[C@H]1C(=O)O`, the Activity in data set [6] turned out to be 15%. The Activity in [9] is 0.7%. Moreover, in data set [7], the Km is 76 µM and the kcat worked out at 45 s⁻¹. Besides, the kcat/Km in data set [8] was 5.7 ×10⁵ /M/s.
With `CC1(C)S[C@@H]2[C@H](NC(=O)[C@H](N)c3ccc(O)cc3)C(=O)N2[C@H]1C(=O)O` [AMOXICILLIN], the MIC was determined as 6 µg/mL (≈ 16.4 µM) in data set [2], 0.047 µg/mL (≈ 0.129 µM) in data set [3], 256 µg/mL (≈ 701 µM) in [4] and 1.5 µg/mL (≈ 4.1 µM) in [5].
Taken in the same sequence, the figures for `C[C@@H](O)[C@H]1C(=O)N2C(C(=O)O)=C(SCCNC=N)C[C@H]12` [IMIPENEM ANHYDROUS] were less than 4 µg/mL, less than 4 µg/mL, 4 µg/mL (≈ 13.4 µM) and less than 4 µg/mL.
For `CO/N=C(\C(=O)N[C@@H]1C(=O)N2C(C(=O)O)=C(COC(N)=O)CS[C@H]12)c1ccco1`, the Activity in [9] came to 0.005%. Also, in data set [7], the Km is greater than 400 µM and the kcat is greater than 1.8 s⁻¹. For the same molecule, in data set [8], the kcat/Km was found to be 4.5 ×10⁵ /M/s.
For `Cc1onc(-c2ccccc2)c1C(=O)N[C@@H]1C(=O)N2[C@@H]1SC(C)(C)[C@@H]2C(=O)O` [OXACILLIN], the minimal inhibitory concentration (MIC) was 0.125 µg/mL (≈ 0.311 µM) in [3] and greater than 256 µg/mL in [5]. Also, in data set [9], the Activity turned out to be 25%. In addition, the Km in data set [7] turned out to be 36 µM. Besides, the kcat in data set [7] is 780 s⁻¹. For the same molecule, the kcat/Km in data set [8] is 2.1 ×10⁷ /M/s.
In the case of `CO/N=C(\C(=O)N[C@@H]1C(=O)N2C(C(=O)O)=C(COC(C)=O)CS[C@H]12)c1csc(N)n1` [CEFOTAXIME], the MIC in data set [2] was 0.064 µg/mL (≈ 0.141 µM); in [3], less than 0.016 µg/mL; in data set [4], 0.064 µg/mL (≈ 0.141 µM); in [5] it was 0.032 µg/mL (≈ 0.0703 µM).
On to `CC(=O)OCC1=C(C(=O)O)N2C(=O)[C@@H](NC(=O)Cc3cccs3)[C@H]2SC1`, for which the Activity in data set [9] turned out to be 0.1%. Further, in [7], the Michaelis-Menten constant (Km) is 47 µM and the turnover number (kcat) was found to be 4.1 s⁻¹. Besides, the kcat/Km in [8] came out at 8.7 ×10⁵ /M/s.
Turning to `CCN1CCN(C(=O)N[C@@H](C(=O)N[C@@H]2C(=O)N3[C@@H]2SC(C)(C)[C@@H]3C(=O)O)c2ccccc2)C(=O)C1=O` [PIPERACILLIN], the MIC stood at 1.5 µg/mL (≈ 2.9 µM) in [2], 0.016 µg/mL (≈ 0.0309 µM) in data set [3], 96 µg/mL (≈ 185 µM) in data set [4] and 48 µg/mL (≈ 92.7 µM) in data set [5]. Moreover, in data set [6], the Activity was found to be 6.5%.
In the case of `O=C(O)[C@H]1/C(=C/CO)O[C@@H]2CC(=O)N21` [CLAVULANIC ACID], the IC50 in data set [1] was 2000 nM.
For the molecule `CC(C)(O/N=C(\C(=O)N[C@@H]1C(=O)N2C(C(=O)[O-])=C(C[n+]3ccccc3)CS[C@H]12)c1csc(N)n1)C(=O)O` [CEFTAZIDIME], the minimal inhibitory concentration (MIC) in data set [2] was determined as 0.5 µg/mL (≈ 0.915 µM); in data set [3], 4 µg/mL (≈ 7.32 µM); in data set [4], 0.5 µg/mL (≈ 0.915 µM); in data set [5], 4 µg/mL (≈ 7.32 µM).

B1: Class D beta-lactamase (Brachyspira pilosicoli), Q50H31 (protein)
chain: MSKKNFILIFIFVILISCKNTEKISNETTLIDNIFTNSNAEGTLVIYNLNDDKYIIHNKERAEQRFYPASTFKIYNSLIGLNEKAVKDVDEVFYKLMAKSFLESWAKDSNLRYAIKNSQVPAYKELARRIGIKKMKENIEKLDFGNKSIGDSVDTFWLEGPLEISAMEQVKLLTKLAQNELQYPIEIQKAISDITITRANLHITLHGKTGLADSKNMTTEPIGWFVGWLEENDNIYVFALNIDNINSDDLAKRINIVKESLKALNLLK
On to B1, for which the kcat/Km is 6.4 ×10⁴ /M/s in data set [10]; 9.8 ×10⁵ /M/s in [11]; 1.5 ×10⁵ /M/s in [12]; 6.5 ×10⁴ /M/s in data set [13]; 2.5 ×10⁵ /M/s in data set [14]. In addition, the kcat entry in [15] was “Not Active”; in data set [16], 2.1 s⁻¹; in [17] it was 113 s⁻¹; in data set [18], 6.6 s⁻¹; in data set [19] it was 1.1 s⁻¹; in data set [20] it was 4.9 s⁻¹. Besides, the kcat result in [21] is recorded as “Not Active”. Further, the Km in [16] came to 33 µM; in [17] it was 115 µM; in data set [18], 43 µM; in data set [19], 17 µM; in data set [20] it was 19 µM.
